The results in this text go back to ChEMBL document CHEMBL1629616 (Antimicrob Agents Chemother, 2009).

For orientation: IC50 means the concentration needed to halve the response being measured. One may read the inhibition as the percentage by which the read-out fell short of the control. For orientation: Ki means a measure of affinity in units of concentration, obtained from inhibition or displacement.

Data set [1] deals with T1, Cytochrome P450 2B6 (Homo sapiens, UniProt P20813).
T1 sequence (P20813 whole entry): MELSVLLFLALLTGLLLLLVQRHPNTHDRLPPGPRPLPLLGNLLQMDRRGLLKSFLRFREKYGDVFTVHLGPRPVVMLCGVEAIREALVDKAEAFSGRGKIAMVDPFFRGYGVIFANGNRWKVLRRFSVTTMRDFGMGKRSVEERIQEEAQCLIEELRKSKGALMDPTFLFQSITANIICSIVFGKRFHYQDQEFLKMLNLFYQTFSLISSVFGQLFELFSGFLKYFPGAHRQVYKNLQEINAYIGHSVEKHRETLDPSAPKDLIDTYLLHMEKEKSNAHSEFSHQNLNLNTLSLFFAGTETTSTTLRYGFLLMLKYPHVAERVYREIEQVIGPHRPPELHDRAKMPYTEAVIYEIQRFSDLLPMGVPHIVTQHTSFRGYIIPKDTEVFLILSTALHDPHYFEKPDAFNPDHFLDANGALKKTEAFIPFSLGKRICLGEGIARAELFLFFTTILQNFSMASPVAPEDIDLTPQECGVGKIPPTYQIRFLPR
Kind of data set: Inhibition of CYP2B6 in human liver microsomes assessed as 8-hydroxyefavirenz 14-hydroxylation after 10 mins. The data set is classed as ADME, Microsome.

For data set [2], the target named is T1, Cytochrome P450 2B6. Kind of data set: Inhibition of CYP2B6 in human liver microsomes assessed as efavirenz 8-hydroxylation at 10 uM after 60 mins. As to conditions: 1 h; call rule not given here. The data set is classed as ADME, Microsome. (Liver microsomes are vesicles of endoplasmic reticulum, rich in cytochrome P450 enzymes.)
The nature of data set [3]: Inhibition of CYP3A using midazolam as probe. The data set is classed as ADME. Put shortly:
(§1)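 1′-Hydroxymidazolam measured by HPLC-UV at 230 nm with desmethyldiazepam internal standard. IC50 from log concentration versus percent activity remaining.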

In data set [4] the target is T1, Cytochrome P450 2B6. Kind of data set: Inhibition of CYP2B6 in human liver microsomes using 8-hydroxyefavirenz as probe after 10 mins. The data set is classed as ADME, Microsome.
Data set [5] concerns the target T1, Cytochrome P450 2B6. Kind of data set: Inhibition of CYP2B6 in human liver microsomes using bupropion as probe after 15 mins.
In data set [6] the target is CYP3A (Homo sapiens, UniProt P08684+P20815+P24462+Q9HB55). The experiment in a line: Inhibition of CYP3A in human liver microsomes assessed as midazolam 1'- hydroxylation after 5 mins. The data set is classed as ADME, Microsome. As to conditions: probe midazolam (1'-hydroxylation). In outline:
as §1

Data set [7] addresses T2, CYP2A6 (Homo sapiens, UniProt P11509).
T2 sequence (P11509 whole entry): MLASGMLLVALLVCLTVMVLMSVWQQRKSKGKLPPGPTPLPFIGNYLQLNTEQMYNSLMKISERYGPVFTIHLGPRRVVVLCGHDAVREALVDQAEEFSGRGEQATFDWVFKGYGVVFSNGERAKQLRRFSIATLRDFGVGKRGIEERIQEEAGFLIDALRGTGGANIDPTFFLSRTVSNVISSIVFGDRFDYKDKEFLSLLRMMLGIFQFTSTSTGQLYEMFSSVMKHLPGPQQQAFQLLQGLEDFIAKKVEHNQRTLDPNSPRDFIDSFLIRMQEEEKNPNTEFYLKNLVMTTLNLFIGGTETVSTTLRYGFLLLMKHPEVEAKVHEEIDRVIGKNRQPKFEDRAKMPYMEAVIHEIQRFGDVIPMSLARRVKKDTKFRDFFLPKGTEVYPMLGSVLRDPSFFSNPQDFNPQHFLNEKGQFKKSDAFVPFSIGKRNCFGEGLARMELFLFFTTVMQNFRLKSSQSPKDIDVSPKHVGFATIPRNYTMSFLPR
Kind of data set: Inhibition of CYP2A6 in human liver microsomes assessed as coumarin 7-hydroxylation at 100 uM after 15 mins. The data set is classed as ADME, Microsome. As to conditions: probe coumarin (7-hydroxylation).

Data set [8] concerns the target T1, Cytochrome P450 2B6. The experiment in a line: Inhibition of CYP2B6 in human liver microsomes assessed as metabolite formation at 10 uM preincubated for 60 mins. It is filed as ADME, Microsome.
For data set [9], the target named is CYP2D6 (Homo sapiens, UniProt P10635). The experiment in a line: Inhibition of CYP2D6 in human liver microsomes assessed as dextromethorphan O-demethylation at 100 uM after 30 mins. Conditions: probe dextromethorphan (O-demethylation). The data set is classed as ADME, Microsome.
Sequence of CYP2D6 (P10635 whole entry): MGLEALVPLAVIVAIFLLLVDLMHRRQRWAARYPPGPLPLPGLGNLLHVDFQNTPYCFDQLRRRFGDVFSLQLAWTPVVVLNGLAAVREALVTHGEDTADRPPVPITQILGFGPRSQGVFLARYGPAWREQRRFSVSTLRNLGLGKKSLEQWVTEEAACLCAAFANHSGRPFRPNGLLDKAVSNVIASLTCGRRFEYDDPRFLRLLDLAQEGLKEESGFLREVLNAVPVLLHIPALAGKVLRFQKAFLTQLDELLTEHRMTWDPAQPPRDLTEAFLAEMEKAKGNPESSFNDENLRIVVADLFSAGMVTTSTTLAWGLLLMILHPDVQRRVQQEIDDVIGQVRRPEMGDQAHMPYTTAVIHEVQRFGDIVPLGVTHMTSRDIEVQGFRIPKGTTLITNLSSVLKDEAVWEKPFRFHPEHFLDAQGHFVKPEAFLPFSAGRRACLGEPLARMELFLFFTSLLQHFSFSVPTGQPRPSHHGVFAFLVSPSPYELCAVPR
The target in data set [10] is T3, CYP1A2 (Homo sapiens, UniProt P05177).
T3 sequence (P05177 whole entry): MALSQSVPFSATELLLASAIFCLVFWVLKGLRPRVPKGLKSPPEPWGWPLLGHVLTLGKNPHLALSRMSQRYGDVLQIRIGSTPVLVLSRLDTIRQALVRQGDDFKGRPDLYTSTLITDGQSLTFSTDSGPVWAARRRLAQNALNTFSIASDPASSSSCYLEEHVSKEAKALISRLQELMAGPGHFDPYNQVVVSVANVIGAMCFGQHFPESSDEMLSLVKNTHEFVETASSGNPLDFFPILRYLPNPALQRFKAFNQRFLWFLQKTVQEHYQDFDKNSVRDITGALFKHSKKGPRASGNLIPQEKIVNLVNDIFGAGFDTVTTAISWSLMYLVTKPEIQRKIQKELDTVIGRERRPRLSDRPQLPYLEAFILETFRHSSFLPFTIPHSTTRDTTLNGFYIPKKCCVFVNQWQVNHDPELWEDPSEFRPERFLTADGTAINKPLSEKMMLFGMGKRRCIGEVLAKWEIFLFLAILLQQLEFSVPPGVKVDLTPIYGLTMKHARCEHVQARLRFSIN
The experiment in a line: Inhibition of CYP1A2 in human liver microsomes assessed as phenacetin O-deethylation at 100 uM after 30 mins. It is filed as ADME, Microsome. Conditions: probe phenacetin (O-deethylation).

For data set [11], the target named is T1, Cytochrome P450 2B6. Kind of data set: Inhibition of CYP2B6 in human liver microsomes assessed as bupropion 4-hydroxylation after 15 mins.
Data set [12] in a line: Inhibition of CYP3A using nifedipine as probe. The data set is classed as ADME.
The target in data set [13] is T1, Cytochrome P450 2B6. The experiment in a line: Inhibition of CYP2B6 in human liver microsomes assessed as efavirenz 8-hydroxylation after 10 mins. The data set is classed as ADME, Microsome. Put shortly: (§2)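 Ethyl acetate extraction under alkaline pH; 8-hydroxyefavirenz measured by HPLC-UV at 245 nm with ritonavir internal standard. IC50 from log concentration versus percent activity remaining.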

A short description of data set [14]: Inhibition of CYP3A using testosterone as probe. The data set is classed as ADME.
The nature of data set [15]: Inhibition of CYP3A using felodipine as probe. The data set is classed as ADME.
For data set [16], the target named is T4, CYP2C8 (Homo sapiens, UniProt P10632).
T4 sequence (P10632 whole entry): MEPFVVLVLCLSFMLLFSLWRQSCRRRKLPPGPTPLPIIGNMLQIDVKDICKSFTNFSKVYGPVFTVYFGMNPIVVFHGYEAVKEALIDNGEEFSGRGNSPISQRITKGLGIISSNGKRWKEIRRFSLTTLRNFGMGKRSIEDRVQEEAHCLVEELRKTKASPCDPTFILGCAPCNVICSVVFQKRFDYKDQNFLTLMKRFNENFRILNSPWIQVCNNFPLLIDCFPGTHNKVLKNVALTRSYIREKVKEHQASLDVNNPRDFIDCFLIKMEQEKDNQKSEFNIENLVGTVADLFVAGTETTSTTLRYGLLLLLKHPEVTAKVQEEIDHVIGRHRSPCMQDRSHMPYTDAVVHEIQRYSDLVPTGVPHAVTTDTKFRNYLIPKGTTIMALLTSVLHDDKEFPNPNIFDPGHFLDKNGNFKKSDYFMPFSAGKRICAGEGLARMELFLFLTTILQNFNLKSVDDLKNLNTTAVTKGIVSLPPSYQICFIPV
Kind of data set: Inhibition of CYP2C8 in human liver microsomes assessed as amodiquine N-deethylation at 100 uM after 15 mins. It is filed as ADME, Microsome. Conditions: probe amodiquine (N-deethylation).

Data set [17] addresses T1, Cytochrome P450 2B6. Kind of data set: Inhibition of CYP2B6 in human liver microsomes assessed as bupropion 4-hydroxylation after 15 mins by Dixon plot analysis. It is filed as ADME, Microsome.
Data set [18] has as its target T1, Cytochrome P450 2B6. The experiment in a line: Inhibition of CYP2B6 in human liver microsomes assessed as efavirenz 8-hydroxylation after 10 mins by Dixon plot analysis. It is filed as ADME, Microsome. Put shortly:
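8-Hydroxyefavirenz measured by HPLC-UV. Ki from nonlinear regression to competitive, noncompetitive and uncompetitive models, chosen using Dixon plots.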

Data set [19] deals with T1, Cytochrome P450 2B6. The experiment in a line: Inhibition of human CYP2B6 expressed in baculovirus assessed as voriconazole N-oxide formation. It is filed as ADME.
Data set [20] deals with T1, Cytochrome P450 2B6. The experiment in a line: Inhibition of CYP2B6 in human liver microsomes using efavirenz as probe after 10 mins. It is filed as ADME, Microsome. In outline:
as §2

Data set [21] concerns the target T1, Cytochrome P450 2B6. Kind of data set: Inhibition of CYP2B6 in human liver microsomes at 10 uM preincubated for 5 to 30 mins. The data set is classed as ADME, Microsome. Put shortly:
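Efavirenz (final 100 μM) then added and incubated 10 min with cofactors. Activity compared with 0-min controls lacking inhibitor and NADPH.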

As for `C[C@@H](c1ncncc1F)[C@](O)(Cn1cncn1)c1ccc(F)cc1F` [VORICONAZOLE], the IC50 in data set [1] amounted to 790 nM; in [3] it was 10500 nM; in data set [4] it was 790 nM; in data set [5], 1190 nM; in [11] it was 1190 nM; in [12] it was 10500 nM. The concentration for half-maximal inhibition (IC50) in data set [13] is 1710 nM; in [14], 54000 nM; in [15], 50000 nM; in data set [19], 12200 nM; in data set [20], 1710 nM. Moreover, the “inhibition (INH)” value in [2] is on record as “Not Active”; in data set [8], “Active”; in [21], “Not Active”. Further, the IC50 at 5 min in [6] was 2900 nM. Besides, the inhibition at 0.25 h, 100 µM in data set [7] and in data set [16] was below 25% in each case. Further, the inhibition at 0.5 h, 100 µM in data set [9] and in [10] was below 25% throughout. The inhibitory constant (Ki) was found to be 340 nM in [17] and 400 nM in [18].
